# Most compounds without a hit are left out; they make up all but 5.5% or so of the library.
# tolC growth inh: growth inhibitors of E. coli tolC mutant, primary screen, strain BW25113 ΔtolC::kan, 384-well | growth inhibition, % at 10 µM (by protocol) | AID 573, 2007 | OD615 | 65,000 tested, 2.2% active;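 active means growth inhibition at or above a cutoff equal to the mean over every tested compound plus 3 SD, cut at about 60% in these data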;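 further: growth measured after 20 h incubation at 37 °C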
#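 Test system: tolC-deleted E. coli BW25113 | Medium: LB with kanamycin 50 µg/mL | Compound dosing: Single concentration, 10 µM final per compound | Schedule: 37 °C, 20 h exposure | Measured by: OD at 615 nm | Evaluation: Percent growth inhibition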
# PLAP activator: PLAP enzyme activators, biochemical, luminescence, HTS. purified PLAP enzyme, luminescent substrate read-out; stronger effect = higher value. activation fold at 20 µM. 96,000 tested, 1.2% active. AID 696, 2007; in the data active means activation fold above about 2
# Target sequence (P05187 whole entry, looked up): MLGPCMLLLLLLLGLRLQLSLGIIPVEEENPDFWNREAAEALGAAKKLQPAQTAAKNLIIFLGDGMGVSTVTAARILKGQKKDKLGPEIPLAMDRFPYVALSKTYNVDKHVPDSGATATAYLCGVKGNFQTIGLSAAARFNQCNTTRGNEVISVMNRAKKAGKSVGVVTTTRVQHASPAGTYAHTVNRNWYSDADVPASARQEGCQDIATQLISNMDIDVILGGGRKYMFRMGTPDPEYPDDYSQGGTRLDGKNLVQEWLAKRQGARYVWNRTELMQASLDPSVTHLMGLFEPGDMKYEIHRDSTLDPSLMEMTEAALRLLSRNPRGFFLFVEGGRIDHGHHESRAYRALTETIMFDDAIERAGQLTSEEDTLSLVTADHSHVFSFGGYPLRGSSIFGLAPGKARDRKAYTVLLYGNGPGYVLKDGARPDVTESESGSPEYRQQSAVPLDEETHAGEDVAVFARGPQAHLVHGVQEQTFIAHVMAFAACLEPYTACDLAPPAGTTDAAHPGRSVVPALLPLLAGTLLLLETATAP
# PostGolgi yeast: phenotypic screen on post-Golgi transport, primary screen; post-Golgi transport phenotypic cell assay; 98,000 tested, 0.9% active; inhibition, % at 10 µM;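 further: yeast cells grown in 1536-well plates; yeast grown about 18 h at 30C before absorbance read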
# HePTP inhibitor: inhibitors of human HePTP phosphatase, primary screen, biochemical, absorbance, leukemia target. Tyrosine-protein phosphatase non-receptor type 7 (Homo sapiens), P35236. recombinant HePTP phosphatase activity, OD absorbance. inhibition, % at 20 µM. 110,000 tested, 0.64% active. AID 521, 2006; in the data active means inhibition above about 50%
# Ecoli WT expand: growth inhibitors of wild-type E. coli, primary screen, strain BW25113, expanded library, OD600; OD600 absorbance; growth inhibition, % at 100 µM; 98,000 tested, 0.15% active;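 active means growth inhibition above about 50% at one test dose, limit read from the data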;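 further: growth measured after 20 h incubation at 37 °C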
# PostGolgi ctrl: growth inhibition of yeast control strain, primary screen, counter-screen for post-Golgi transport modulator project; efflux-deficient yeast background strain, growth absorbance A615, 16 h; inhibition, % at 10 µM; 98,000 tested, 5% active
# Hits are given with their value; - = inactive; . = no result given. Unless noted, no stated cut-off is given here; in the data, active means inhibition above about 30%; inactive means the rest.
SMILES,tolC growth inh,PLAP activator,PostGolgi yeast,HePTP inhibitor,Ecoli WT expand,PostGolgi ctrl
Cc1cc(Cl)ccc1Oc1ncc(-c2ccc(Cl)cc2)cn1,.,-,-,.,-,-
Cc1csc(NC(=O)CNS(=O)(=O)c2cccs2)n1,-,2,-,-,-,-
NC(=O)c1sc2nc(N3CCCCC3)c3c(c2c1N)CCCC3,-,-,-,-,-,44
CC(C)Sc1nc2c(c(=O)[nH]c(=O)n2C)n1CCc1ccccc1,-,-,-,-,-,31.2
CCOC(=O)COc1ccc(/C=C/[N+](=O)[O-])c(OCC(=O)OCC)c1,.,-,-,.,-,-
CN1CC(c2ccccn2)C2(SC(=S)N(Cc3ccccc3)C2=O)C12C(=O)Nc1ccccc12 (stereo not given),.,-,-,.,-,-
Cc1cc2ncn(/N=C\c3ccccc3)c2cc1C,.,.,.,-,.,.
C=CCn1c(Cc2nc3ccc(Cl)cc3[nH]2)n[nH]c1=S,-,2.4,-,-,-,-
COc1ccccc1NS(=O)(=O)c1cccc(C(=O)N/N=C(\C)c2ccc(-n3ccnc3)cc2)c1,.,2,-,.,-,-
CCOC(=O)c1c(-c2ccc(Br)cc2)csc1NC(=S)NC(C)=O,.,.,.,-,.,.
CSc1nnc(-c2ccccc2)n1C,-,.,-,-,-,31.3
COc1ccc(NCc2n[nH]c(=O)c3ccccc23)cc1,.,-,-,.,-,32
COc1ccc(S(=O)(=O)Nc2ccccc2C(=O)NCc2ccco2)cc1,-,-,-,-,-,31
Cc1ccc(C)n1-c1cccc(C(=O)O)c1,-,-,-,.,-,-
Oc1ccc(Cl)cc1-c1cc(-c2cccc(Br)c2)n[nH]1,.,-,-,.,-,54
CC(C)c1cc(Nc2nccs2)cc(C(C)C)c1O,.,.,.,83.7,.,.
CS(=O)(=O)c1ccc2nc(NS(=O)(=O)c3ccc(F)cc3)sc2c1,.,.,.,-,.,.
Cn1c2c(c(=O)n(C)c1=O)C(NS(=O)(=O)c1ccc(Cl)cc1)(C(F)(F)F)C(=O)N2 (stereo not given),.,-,-,.,-,-
C=CCOc1c(Cl)cc(/C=C2\C(=O)NC(=O)N(c3ccc(C)cc3)C2=O)cc1OC,.,.,.,-,.,.
C(=N\N=C(\c1ccccc1)C12CN3CN(CN(C3)C1)C2)/c1cccnc1,.,.,.,-,.,.
Cc1ccc(-c2cc(C(=O)O)c3cc(Br)ccc3n2)o1,.,.,.,104,.,.
Fc1ccc(-c2cc3nc4c(c(N5CCOCC5)n3n2)CCCC4)cc1,-,-,-,-,-,57.1
CCc1ccc2[nH]c(=O)c(CN(Cc3ccccc3OC)C(=O)Nc3ccccc3OC)cc2c1,.,-,-,.,-,45
O=C(Nc1ccccc1)N1CCCC2CCCCC21 (stereo not given),-,-,30.0,-,-,-
CCC(C(=O)Nc1cc([N+](=O)[O-])ccc1OC)c1ccccc1 (stereo not given),.,.,.,-,.,.
SMILES,tolC growth inh,PLAP activator,PostGolgi yeast,HePTP inhibitor,Ecoli WT expand,PostGolgi ctrl
O=C(Cn1ncc2c(=O)oc3ccccc3c21)N1CCN(c2ccccn2)CC1,-,-,35,-,-,-
COc1cccc2cc(-c3nc(-c4cccc(Br)c4)cs3)c(=O)oc12,.,.,.,-,.,.
CC(=O)c1cccc(NC(=O)c2ccc(C)c(C)c2)c1,.,.,.,-,.,.
O=C(Nc1nnc(-c2cccs2)o1)c1ccco1,-,-,-,-,-,-
CN(C)/C=C/C=C/C(=O)c1ccc(/C=C/C=C/N(C)C)o1,.,.,.,103,.,.
Cc1ccc(S(=O)(=O)N2CCCC2C(=O)N(C)Cc2cccs2)cc1 (stereo not given),-,-,-,-,-,-
Cc1cccn2c(=O)c(/C=C3\SC(=S)N(CC4CCCO4)C3=O)c(NCCc3ccccc3)nc12 (stereo not given),.,.,.,-,.,.
CCC(CC)NC(=O)c1cc2c(C)nn(Cc3ccccc3Cl)c2s1,.,-,-,.,-,38
CCOC(=O)C1=C(O)/C(=C/c2ccc(C)cc2)SC1=Nc1ccc(C)cc1,.,.,.,54,.,.
O=C(CN1CCN(S(=O)(=O)c2ccc(Br)cc2)CC1)Nc1ccccc1F,-,-,-,-,-,53.6
COc1ccc(C)cc1S(=O)(=O)Nc1cccc(Cl)c1,-,-,-,-,-,43
O=C(NCc1ccccc1)c1ccccc1Cl,.,.,.,-,.,.
O=C(Nc1sc2c(c1C(=O)Nc1ccccc1)CCC2)c1cccc(Br)c1,.,.,.,-,.,.
O=C(CN1C(=O)NC2(CCCCCCC2)C1=O)NC(=O)NCc1ccco1,-,-,-,-,-,38
c1ccc(CCCNc2ncnc3nc[nH]c23)cc1,-,-,-,-,-,-
CCCCNC(=O)c1sc(=S)n(-c2ccccc2OC)c1N,.,-,-,.,-,-
